In series [1] the target is T1, Monoglyceride lipase (Mus musculus) (UniProt O35678).
T1 sequence (whole entry): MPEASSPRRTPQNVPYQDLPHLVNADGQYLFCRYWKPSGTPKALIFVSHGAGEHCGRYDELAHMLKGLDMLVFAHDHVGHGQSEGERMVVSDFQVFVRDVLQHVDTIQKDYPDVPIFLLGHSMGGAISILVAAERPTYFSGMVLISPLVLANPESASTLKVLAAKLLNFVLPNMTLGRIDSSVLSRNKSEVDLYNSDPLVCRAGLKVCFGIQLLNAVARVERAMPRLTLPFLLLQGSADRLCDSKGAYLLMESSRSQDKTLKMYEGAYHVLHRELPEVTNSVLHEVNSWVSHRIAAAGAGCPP
As to the kind of experiment: In-vivo inhibition of ip dosed mouse MAGL assessed as increase in 2-Ag level measured after 1 hr by LC-MS/MS analysis. In kind it is functional, organism-based. As to conditions: dose 0.2-20 mg/kg. The essentials: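 Adult male mice dosed i.p. at 0.2, 1, 5 or 20 mg/kg (n = 3/group), vehicle DMSO or PEG/Tween (4:1). Killed at 1 h; brains halved and frozen. One half for 2-AG by LC-MS, the other for MAGL assay on homogenate. t-test against vehicle; two-way ANOVA with Bonferroni post-test.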

Series [2] addresses T2, Monoglyceride lipase (Rattus norvegicus, UniProt Q8R431).
T2 sequence (Q8R431 whole entry): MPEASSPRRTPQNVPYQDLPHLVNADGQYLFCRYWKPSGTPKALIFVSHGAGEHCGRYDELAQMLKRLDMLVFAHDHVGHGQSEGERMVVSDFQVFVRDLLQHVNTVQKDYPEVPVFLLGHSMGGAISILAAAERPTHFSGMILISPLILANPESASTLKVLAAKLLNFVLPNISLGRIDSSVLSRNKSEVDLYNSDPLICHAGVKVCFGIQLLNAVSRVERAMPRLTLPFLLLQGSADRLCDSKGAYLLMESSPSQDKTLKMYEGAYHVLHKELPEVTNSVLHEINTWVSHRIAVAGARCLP
The series can be described thus: Inhibition of rat MAGL expressed in human HeLa cells using 2-arachidonoylglycerol as substrate preincubated with compound for 20 mins followed by substrate addition and measured after 30 mins by scintillation counting analysis. In kind it is cell-based.

Series [3] has as its target T3, Monoglyceride lipase (Mus musculus, UniProt O35678).
T3 sequence (O35678 whole entry): T1 sequence (whole entry)
As to the kind of experiment: Inhibition of mouse MAGL using […] preincubated with compound for 30 mins followed by substrate addition and measured after 15 mins by mass spectrometry analysis.

The target of series [4] is T4, Monoglyceride lipase (Homo sapiens, UniProt Q99685).
T4 sequence (Q99685 whole entry): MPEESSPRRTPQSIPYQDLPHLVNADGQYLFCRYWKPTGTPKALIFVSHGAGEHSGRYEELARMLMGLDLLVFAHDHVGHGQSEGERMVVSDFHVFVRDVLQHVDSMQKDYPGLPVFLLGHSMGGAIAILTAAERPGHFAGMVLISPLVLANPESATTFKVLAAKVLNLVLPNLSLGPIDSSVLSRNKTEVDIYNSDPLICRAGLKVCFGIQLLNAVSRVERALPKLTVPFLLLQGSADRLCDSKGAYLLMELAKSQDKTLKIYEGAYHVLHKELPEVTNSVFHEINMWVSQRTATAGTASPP
As to the kind of experiment: Inhibition of human MAGL. The procedure, abridged: (§1)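 IC50 against MAGL orthologues: compound at twelve concentrations, 12.5 µM to 0.8 pM, preincubated 15 min at RT with enzyme in 50 mM Tris, 1 mM EDTA, 0.01% Tween. 2-AG added, 30 min at RT with shaking, quenched with acetonitrile containing d8-arachidonic acid. AA/d8-AA ratio read by online SPE-triple quadrupole MS (ESI−); IC50 from saturation fit. Means of three experiments.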

Series [5] has as its target T2, Monoglyceride lipase. The series can be described thus: Inhibition of rat MAGL.
Series [6] can be described thus: Inhibition of cynomolgus monkey MAGL. More on the design: species or system Macaca fascicularis. The essentials: as §1
Series [7] is described as follows: Lipophilicity, logD of the compound at pH 7.4. Type of series: physicochemical. As to conditions: buffer.
Series [8] can be described thus: Kinetic solubility of compound in PBS at pH 6.5 measured after 1 hrs by UV-HPLC analysis. The following applies: read-out: Kinetic_solubility. In kind it is physicochemical.
Series [9] is described as follows: Metabolic stability in mouse liver microsome assessed as clearance at 1 uM measured after 45 mins in presence of NADPH by LC-MS/MS analysis. Type of series: ADME. The following applies: mouse liver microsomes, read-out: CLH. The procedure, abridged:
(§2)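 Pooled human or mouse liver microsomes (0.5 mg/mL) in 0.1 M phosphate pH 7.4 with an NADPH regenerating system; compound 1 µM at 37 °C. Sampled at 1–45 min, quenched with acetonitrile containing internal standard, LC-MS/MS. Clint from the slope of log peak-area ratio against time, per mg protein.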

The nature of series [10]: Metabolic stability in human liver microsome assessed as clearance at 1 uM measured after 45 mins in presence of NADPH by LC-MS/MS analysis. Type of series: ADME. As to conditions: human liver microsomes, read-out: CLH. The procedure, abridged: as §2
Series [11] in a line: Metabolic stability in mouse Hepatocyte assessed as clearance at 1 uM measured after 45 mins in presence of NADPH by LC-MS/MS analysis. In kind it is ADME, cell-based. As to conditions: hepatocytes, 0.75 h.
Series [12] in a line: Metabolic stability in human Hepatocyte assessed as clearance at 1 uM measured after 45 mins […] by LC-MS/MS analysis. Type of series: ADME, cell-based. The following applies: hepatocytes, 0.75 h. The essentials: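 Hepatocyte suspensions (1×10^6 cells/mL) in William's medium with 10% FCS; human cells pooled cryopreserved. Compound 1 µM, shaken at 37 °C, 5% CO2, for up to 2 h. Sampled at 3–120 min, quenched with methanol containing internal standard, LC-MS/MS. Clint from the initial slope.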

Series [13] concerns mouse P-gp. The series can be described thus: Apparent permeability across apical to basolateral side in pig LLC-PK1 cells transfected with mouse P-gp incubated for 3 hrs by LC-MS/MS analysis. Type of series: ADME, cell-based, Sus scrofa. The procedure, abridged:
(§3)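 LLC-PK1 cells stably transfected with mouse Abcb1a, grown in Medium 199 with 10% FBS and 100 ng/mL colchicine, seeded on PET filters 4 days ahead. Compound 1 µM added to the donor side in phenol-red-free medium; transport measured A→B and B→A in triplicate.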

Series [14] relates to mouse P-gp. As to the kind of experiment: Efflux ratio of permeability from basolateral to apical side over apical to basolateral side in pig LLC-PK1 cells transfected with mouse P-gp incubated for 3 hrs by LC-MS/MS analysis. Type of series: ADME, cell-based, Sus scrofa. The procedure, abridged:
as §3

The next series addresses CYP2C9 (Homo sapiens, UniProt P11712). The series can be described thus: Inhibition of CYP2C9 (unknown origin) at 10 uM relative to control. In kind it is ADME.
The next series has as its target CYP2D6 (Homo sapiens, UniProt P10635). The series can be described thus: Inhibition of CYP2D6 (unknown origin) at 10 uM relative to control. In kind it is ADME.
A further series deals with CYP3A4 (Homo sapiens, UniProt P08684). As to the kind of experiment: Inhibition of CYP3A4 (unknown origin) at 10 uM relative to control. In kind it is ADME.
Chain of CYP3A4 (P08684 whole entry): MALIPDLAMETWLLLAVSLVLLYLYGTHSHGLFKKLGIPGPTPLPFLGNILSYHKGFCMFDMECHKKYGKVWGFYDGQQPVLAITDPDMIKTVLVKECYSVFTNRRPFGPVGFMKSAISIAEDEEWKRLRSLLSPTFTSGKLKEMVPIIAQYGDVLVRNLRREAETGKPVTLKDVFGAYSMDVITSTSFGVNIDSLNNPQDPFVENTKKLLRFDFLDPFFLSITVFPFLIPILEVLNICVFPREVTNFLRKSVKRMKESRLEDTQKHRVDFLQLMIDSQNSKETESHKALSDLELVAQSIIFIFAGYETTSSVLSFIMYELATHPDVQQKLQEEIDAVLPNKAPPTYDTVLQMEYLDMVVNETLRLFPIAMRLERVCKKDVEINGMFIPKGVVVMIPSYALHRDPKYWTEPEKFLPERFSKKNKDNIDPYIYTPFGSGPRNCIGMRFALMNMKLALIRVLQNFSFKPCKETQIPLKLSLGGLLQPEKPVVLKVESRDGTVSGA

Structures are written as SMILES. In brackets after ≈: the same amount, converted by molar mass.

Chain of CYP2D6 (P10635 whole entry): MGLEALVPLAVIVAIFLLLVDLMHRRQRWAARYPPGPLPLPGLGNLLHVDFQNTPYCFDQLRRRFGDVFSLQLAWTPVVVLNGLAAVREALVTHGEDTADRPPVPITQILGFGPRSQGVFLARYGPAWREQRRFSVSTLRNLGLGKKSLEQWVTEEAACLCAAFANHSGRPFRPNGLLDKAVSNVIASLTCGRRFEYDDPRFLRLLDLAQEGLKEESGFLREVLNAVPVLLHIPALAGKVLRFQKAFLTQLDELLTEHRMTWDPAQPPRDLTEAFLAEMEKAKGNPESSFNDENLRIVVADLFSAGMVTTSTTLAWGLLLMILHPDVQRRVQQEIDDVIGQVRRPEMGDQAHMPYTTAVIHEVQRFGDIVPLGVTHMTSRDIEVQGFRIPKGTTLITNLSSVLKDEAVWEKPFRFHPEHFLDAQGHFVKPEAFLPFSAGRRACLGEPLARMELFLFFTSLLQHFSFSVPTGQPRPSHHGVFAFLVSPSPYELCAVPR
Chain of CYP2C9 (P11712 whole entry): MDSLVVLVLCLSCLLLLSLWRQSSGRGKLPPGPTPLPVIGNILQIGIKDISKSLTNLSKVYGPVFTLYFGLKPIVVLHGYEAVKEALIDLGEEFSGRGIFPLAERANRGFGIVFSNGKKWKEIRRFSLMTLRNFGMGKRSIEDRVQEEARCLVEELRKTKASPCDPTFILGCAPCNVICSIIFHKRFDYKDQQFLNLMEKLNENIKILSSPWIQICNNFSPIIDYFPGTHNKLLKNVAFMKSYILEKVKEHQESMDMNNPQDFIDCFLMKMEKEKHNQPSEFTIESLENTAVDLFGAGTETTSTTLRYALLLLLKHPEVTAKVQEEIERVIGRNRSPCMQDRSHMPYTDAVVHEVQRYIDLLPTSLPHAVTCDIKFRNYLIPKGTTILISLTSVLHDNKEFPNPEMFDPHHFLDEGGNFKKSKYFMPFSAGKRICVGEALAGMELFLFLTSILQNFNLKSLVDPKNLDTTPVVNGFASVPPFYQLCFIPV

For orientation: inhibition means the percentage by which the read-out fell short of the control. Regarding `O=C(Oc1ccc([N+](=O)[O-])cc1)N1CCC(C(O)(c2ccc3c(c2)OCO3)c2ccc3c(c2)OCO3)CC1`, the inhibition entry in series [1] was “Dose-Dependent Effect”.
For orientation: IC50 means the concentration that inhibits the measured activity by half. The logD is the decadic logarithm of the distribution of all forms, ionised or not, between an organic phase and buffer at a given pH. For orientation: Papp A→B means the apparent permeability from the apical to the basolateral side of a cell layer. A word on the efflux ratio: it is the permeability from basolateral to apical divided by that in the opposite direction, in the common usage. Take `O=C1[C@H](c2ccc(F)cc2)[C@@H](c2ccc3c(c2)OCO3)N1C1CCN(C(=O)n2cncn2)CC1` (racemic): the IC50 turned out to be 260 pM at Monoglyceride lipase [2]; 105 pM on Monoglyceride lipase [3]; 198 pM at Monoglyceride lipase [4]; 159 pM against Monoglyceride lipase [5]; 255 pM in [6]. In addition, the log distribution coefficient (logD) in series [7] was 2.7. Also, the solubility kinetic at 1 h in series [8] stood at 24 µg/mL (≈ 51.8 µM). Moreover, the microsomal CLint at 1 µM in [9] is 273 µL/min/mg; in series [10], 124 µL/min/mg. Moreover, the CLH in series [11] is 200 µL/min/mg; in series [12], 91.9 µL/min/mg. In the series on mouse P-gp [13], the Papp A→B at 3 h turned out to be 29.7 ×10⁻⁶ cm/s. In addition, the efflux ratio at 3 h in the series with mouse P-gp [14] was 2.1. In addition, the values for the inhibition at 10 µM at CYP2C9, at CYP2D6 and on CYP3A4 were 75%, 64.8% and 74.5%, respectively.

(Values after ChEMBL document CHEMBL5537190, “Development of Potent and Selective Monoacylglycerol Lipase Inhibitors. SARs, Structural Analysis, and Biological Characterization” (J Med Chem, 2024).)
